According to paper PMC8025739 (Journal of medicinal chemistry, 2019):

Legend:
[1] = Metabolic stability in swine intestinal; type: in vitro ADME; settings: swine intestinal (jejunum) homogenate, 20 μm, 37 °C, 1 h (Figure 1B)
[2] = Negative control incubation without enzymes; type: physicochemical; settings: no enzyme, pH 6 buffer, 37 °C, 3 h
[3] = Pharmacokinetics in EL4 tumor-bearing CES1-/- mice; type: in vivo, C57BL/6 CES1−/− mice
Method in brief: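 EL4 cells (1 × 10^6 in PBS) were implanted SC in the flank of male and female C57BL/6 CES1−/− mice (6–8 weeks). At about 400 mm3 tumour volume, a single 3.2 mg/kg SC dose was given in ethanol/Tween 80/saline (5:10:85). Plasma, jejunum and tumour were sampled at set times, n = 3 per time point. Analysis was LC–MS/MS with noncompartmental parameters, mean ± SEM.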

[4] = In vitro plasma stability, mouse plasma; type: in vitro ADME; settings: prodrug 20 μm, 37 °C
P493B lymphoma cells = test: Human tumor cell-to-plasma partitioning, P493B cells in human plasma; type: cell-based; settings: human plasma with P493B cells, 0.25-2 h (Figure 3A)
Method in brief: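 P493B lymphoma cells were grown in RPMI 1640 with L-glutamine, 10% FBS and 1% antibiotic/antimycotic at 37 °C and 5% CO2. Pelleted cells were resuspended in human plasma at 10 million cells/mL and preincubated 5 min at 37 °C. Test compound was incubated at 37 °C for 1 h, or for 0.25, 0.5, 1 and 2 h. Plasma and washed pellets were analysed for intact prodrug and DON by LC–MS/MS, with DON dabsyl-derivatised.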

[5] = In vitro plasma stability, human plasma; type: in vitro ADME; settings: prodrug 20 μm, 37 °C
[6] = Metabolic stability in swine liver homogenate; type: in vitro ADME; settings: 20 μm, 37 °C, 1 h (Figure 1A)
[7] = In vitro plasma stability, swine plasma; type: in vitro ADME; settings: prodrug 20 μm, 37 °C

Row | Compound | % remaining at 1 h in swine intestinal homogenate [1] | Plasma Stability (%Remaining at 1 h) Human [5] | Plasma Stability (%Remaining at 1 h) Swine [7] | other results
1 | CC(=O)NCCCC[C@H](NC(=O)OCC1c2ccccc2-c2ccccc21)C(=O)N[C@@H](CCC(=O)C=[N+]=[N-])C(=O)OC(C)C [Compound 3, Isopropyl 2-(2-((((9H-Fluoren-9-yl)methoxy)carbonyl)-amino)-6-acetamidohexanamido)-6-diazo-5-oxohexanoate] | instability | – | – | –
2 | CC(=O)NCCCC[C@H](NC(=O)C12CC3CC(CC(C3)C1)C2)C(=O)N[C@@H](CCC(=O)C=[N+]=[N-])C(=O)OC(C)C [Compound 6, isopropyl 2-(6-acetamido-2-(adamantane-1-carboxamido)hexanamido)-6-diazo-5-oxohexanoate] | – | complete stability | complete stability | chemical stability in negative control without enzymes [2]: chemically stable; intact prodrug measured in tumor ([3]; EL4 tumor, SC 3.2 mg/kg): minimal; DON AUC in tumor after dosing of 6 ([3]; EL4 tumor, SC 3.2 mg/kg (1 mg/kg DON equivalent), AUC0–t): 5.1 nmol·h/g; DON AUC in jejunum (GI tissues) after dosing of 6 ([3]; jejunum, SC 3.2 mg/kg (1 mg/kg DON equivalent), AUC0–t): 0.45 nmol·h/g; intact prodrug levels in jejunum ([3]; jejunum, SC 3.2 mg/kg, below the limit of quantification): < 0.001 nmol/mL; Plasma Stability (%Remaining at 1 h) Mouse [4]: instability; stability of intact prodrug in human plasma, time course (P493B lymphoma cells): stable over the 2 h incubation period; % remaining at 1 h in swine liver homogenate [6]: 100%
3 | CC(=O)NCCCC[C@H](NC(=O)[C@H](Cc1c[nH]c2ccccc12)NC(=O)C(C)(C)C)C(=O)N[C@@H](CCC(=O)C=[N+]=[N-])C(=O)OC(C)C [Compound 11, Isopropyl 2-(2-(3-(1H-Indol-3-yl)-2-pivalamidopropanamido)-6-acetamidohexanamido)-6-diazo-5-oxohexanoate] | instability | – | – | –
4 | CCCCCCCCCCCCCCCC(=O)N[C@@H](CCCCNC(C)=O)C(=O)N[C@@H](CCC(=O)C=[N+]=[N-])C(=O)OC(C)C [Compound 4, Isopropyl 2-(6-Acetamido-2-palmitamidohexanamido)-6-diazo-5-oxohexanoate] | unstable | – | – | –
5 | CC(=O)NCCCC[C@H](NC(=O)[C@@H](N)Cc1c[nH]c2ccccc12)C(=O)N[C@@H](CCC(=O)C=[N+]=[N-])C(=O)OC(C)C [Compound 9, Isopropyl 2-(6-Acetamido-2-(2-amino-3-(1H-indol-3-yl)-propanamido)hexanamido)-6-diazo-5-oxohexanoate] | instability | unstable | unstable | –
6 | CC(=O)NCCCC[C@H](NC(=O)[C@@H]1Cc2ccccc2CN1)C(=O)N[C@@H](CCC(=O)C=[N+]=[N-])C(=O)OC(C)C [Compound 12, Isopropyl 2-(6-Acetamido-2-(1,2,3,4-tetrahydroisoquinoline-3-carboxamido)hexanamido)-6-diazo-5-oxohexanoate] | instability | – | – | –
